The source made the active and inactive calls. The calls are words filed in the database; no cut-off is given here.
Columns and labels:
[1] = Antioxidant activity assessed as DPPH radical scavenging activity at 50 uM preincubated for 5 mins followed by DPPH addition and measured after 30 mins by ultraviolet spectrophotometric analysis relative to control; format: functional
Summary of the method: (§1)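 DPPH (0.1 mM) in methanol. Test compound was added and held 5 min before DPPH, then 30 min incubation. Absorbance read at 517 nm. Scavenging % = (A1−A2)/A1×100, with A1 the control absorbance and A2 the compound absorbance. Run in triplicate in 96-well plates.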

[2] = biological target: Cholinesterase (Equus caballus, UniProt P81908); assay: Inhibition of equine serum BuChE using butyrylthiocholine iodide as substrate preincubated for 5 mins followed by substrate addition and measured after 5 mins by Ellman method
Sequence of Cholinesterase (P81908 whole entry): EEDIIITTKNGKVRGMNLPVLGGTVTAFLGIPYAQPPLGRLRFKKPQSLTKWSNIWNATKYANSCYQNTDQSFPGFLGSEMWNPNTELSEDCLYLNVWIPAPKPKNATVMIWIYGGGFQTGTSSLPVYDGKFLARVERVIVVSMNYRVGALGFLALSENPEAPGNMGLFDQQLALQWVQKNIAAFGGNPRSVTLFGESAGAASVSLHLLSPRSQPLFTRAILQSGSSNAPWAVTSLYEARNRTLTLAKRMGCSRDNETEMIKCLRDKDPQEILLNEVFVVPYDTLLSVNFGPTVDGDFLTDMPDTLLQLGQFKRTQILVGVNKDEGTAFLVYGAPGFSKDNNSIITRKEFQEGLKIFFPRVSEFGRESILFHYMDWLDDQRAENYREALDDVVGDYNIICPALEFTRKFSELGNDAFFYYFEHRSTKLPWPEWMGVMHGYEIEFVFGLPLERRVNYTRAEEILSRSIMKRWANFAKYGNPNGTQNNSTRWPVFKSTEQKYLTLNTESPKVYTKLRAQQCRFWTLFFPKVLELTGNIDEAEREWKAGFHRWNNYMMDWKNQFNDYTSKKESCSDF
Summary of the method: (§2)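 Ellman method. Equine serum BuChE 0.06 U/mL (for ratio lines, electric eel AChE 0.22 U/mL) in 1 M potassium phosphate buffer. Enzyme stood 5 min with compound before 0.01 M DTNB was added, with butyrylthiocholine iodide as substrate (acetylthiocholine for AChE). Compound range 0.01–100 µM final. IC50 as mean ± SD of three independent experiments. SI = IC50 BuChE / IC50 AChE.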

[3] = biological target: T1, Amyloid-beta precursor protein (Homo sapiens, UniProt P05067); assay: Disaggregation of self-induced amyloid beta (1 to 42) (unknown origin) preformed fibrils measured after 24 hrs by ThT fluorescence assay relative to control
T1 sequence (P05067 whole entry): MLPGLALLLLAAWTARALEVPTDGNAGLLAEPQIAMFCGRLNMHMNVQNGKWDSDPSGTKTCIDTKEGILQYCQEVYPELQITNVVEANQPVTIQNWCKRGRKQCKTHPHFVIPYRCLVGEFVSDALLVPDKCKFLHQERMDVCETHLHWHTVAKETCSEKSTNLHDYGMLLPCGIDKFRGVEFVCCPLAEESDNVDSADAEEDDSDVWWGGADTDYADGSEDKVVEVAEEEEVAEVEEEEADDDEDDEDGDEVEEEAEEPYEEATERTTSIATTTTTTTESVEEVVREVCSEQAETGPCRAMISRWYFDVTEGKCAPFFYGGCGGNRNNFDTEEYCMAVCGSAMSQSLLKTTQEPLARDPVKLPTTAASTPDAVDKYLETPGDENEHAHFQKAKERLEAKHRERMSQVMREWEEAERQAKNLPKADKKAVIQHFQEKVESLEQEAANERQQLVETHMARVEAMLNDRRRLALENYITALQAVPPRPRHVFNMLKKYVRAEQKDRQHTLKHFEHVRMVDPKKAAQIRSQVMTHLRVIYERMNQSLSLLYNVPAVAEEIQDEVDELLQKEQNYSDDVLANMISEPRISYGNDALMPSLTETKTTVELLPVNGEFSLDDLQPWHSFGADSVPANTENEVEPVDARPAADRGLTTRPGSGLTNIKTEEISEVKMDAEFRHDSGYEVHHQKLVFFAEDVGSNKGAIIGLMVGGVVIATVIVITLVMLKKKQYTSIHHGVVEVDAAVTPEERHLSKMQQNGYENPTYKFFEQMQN
Summary of the method: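 HFIP-pretreated Aβ1-42, DMSO stock, diluted in 50 mM phosphate buffer pH 7.4 (100 µM final). Incubated 48 h at 37 °C to form fibrils, then compound or buffer added and held 24 h at 37 °C. Diluted to 200 µl with glycine-NaOH 50 mM pH 8.0, then ThT fluorescence read. Peptide-free buffer blanks with and without compound. Triplicates.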

[4] = biological target: Acetylcholinesterase (Electrophorus electricus, UniProt O42275); assay: Inhibition of electric eel Ache using acetylthiocholine iodide as substrate preincubated for 5 mins followed by substrate addition and measured after 5 mins by Ellman method
Sequence of Acetylcholinesterase (O42275 whole entry): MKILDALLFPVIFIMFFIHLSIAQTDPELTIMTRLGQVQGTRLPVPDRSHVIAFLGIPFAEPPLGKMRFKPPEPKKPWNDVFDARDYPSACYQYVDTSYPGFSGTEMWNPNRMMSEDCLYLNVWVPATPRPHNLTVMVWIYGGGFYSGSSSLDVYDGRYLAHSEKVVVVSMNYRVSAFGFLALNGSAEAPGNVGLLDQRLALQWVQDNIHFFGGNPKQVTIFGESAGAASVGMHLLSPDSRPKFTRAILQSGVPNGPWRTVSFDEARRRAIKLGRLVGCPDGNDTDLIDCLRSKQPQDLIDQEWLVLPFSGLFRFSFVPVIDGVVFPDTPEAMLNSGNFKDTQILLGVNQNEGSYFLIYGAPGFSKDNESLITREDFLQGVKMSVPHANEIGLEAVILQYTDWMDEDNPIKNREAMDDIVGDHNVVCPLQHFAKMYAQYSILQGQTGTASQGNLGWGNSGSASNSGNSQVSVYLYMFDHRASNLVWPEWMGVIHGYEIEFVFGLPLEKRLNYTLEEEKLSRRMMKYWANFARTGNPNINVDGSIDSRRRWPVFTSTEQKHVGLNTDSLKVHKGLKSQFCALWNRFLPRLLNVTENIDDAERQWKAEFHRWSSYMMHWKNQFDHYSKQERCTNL

[5] = Selectivity index, ratio of IC50 for equine serum BuChE to IC50 for electric eel Ache; summary of the method: as §2
[6] = biological target: T1, Amyloid-beta precursor protein; assay: Inhibition of HFIP-pretreated self-induced amyloid beta (1 to 42) (unknown origin) aggregation at 50 uM measured after 48 hrs by ThT fluorescence assay relative to control
Summary of the method: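 Aβ1-42 pretreated with HFIP (8 mg/ml), dried under nitrogen, 5 mM stock in DMSO. Diluted in 50 mM phosphate buffer pH 7.4 to 100 µM final and incubated with or without 50 µM compound for 48 h at 37 °C. Diluted with glycine-NaOH 50 mM pH 8.0, then ThT fluorescence read. Buffer blanks included. Mean ± SD of three experiments.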

[7] = Antioxidant activity assessed as trolox equivalent of AAPH-induced radical scavenging activity at 100 uM preincubated for 15 mins followed by AAPH addition and measured at 1 minute interval for 80 mins by ORAC-FL assay; format: functional
Summary of the method: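 ORAC-FL in 75 mM phosphate buffer, pH 7.4. Fluorescein 70 nM final was preincubated with the antioxidant 15 min at 37 °C, then AAPH 12 mM final was added. Fluorescence read every minute for 80 min (ex 485/em 520 nm). Net AUC = AUC sample minus AUC blank. Trolox calibration 1–8 µM gave Trolox equivalents. At least three independent runs, each in triplicate.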

[8] = biological target: T1, Amyloid-beta precursor protein; assay: Inhibition of self-induced amyloid beta (1 to 42) (unknown origin) aggregation at 12.5 uM measured after 48 hrs by ThT fluorescence assay relative to control
Summary of the method: (§3)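 Aβ1-42 is pretreated with HFIP (8 mg/ml) and dried to a film under nitrogen. The film is dissolved in DMSO to a 5 mM stock. This is diluted in 50 mM phosphate buffer, pH 7.4, to 100 µM final peptide, with or without compound, and incubated at 37 °C for 48 h. Samples are then diluted with 50 mM glycine-NaOH, pH 8.0, and fibrils quantified by ThT fluorescence. Blanks without Aβ are subtracted. Values are means ± SD of three experiments.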

[9] = biological target: T1, Amyloid-beta precursor protein; assay: Inhibition of self-induced amyloid beta (1 to 42) (unknown origin) aggregation at 25 uM measured after 48 hrs by ThT fluorescence assay relative to control; summary of the method: as §3
[10] = biological target: T1, Amyloid-beta precursor protein; assay: Inhibition of self-induced amyloid beta (1 to 42) (unknown origin) aggregation at 50 uM for 48 hrs by TEM analysis
Summary of the method: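 Aβ1-42 in 50 mM phosphate buffer, pH 7.4, is incubated with or without compound at 37 °C for 48 h, with a curcumin co-incubation and a 0 h sample as comparisons. 10 µL aliquots are applied to carbon grids for 1 min at room temperature, washed with water and negatively stained with sodium phosphotungstate for 1 min. Fibrils are then imaged by transmission electron microscopy.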

[11] = biological target: T1, Amyloid-beta precursor protein; assay: Inhibition of self-induced amyloid beta (1 to 42) (unknown origin) aggregation at 100 uM measured after 48 hrs by ThT fluorescence assay relative to control; summary of the method: as §3
[12] = biological target: T1, Amyloid-beta precursor protein; assay: Inhibition of self-induced amyloid beta (1 to 42) (unknown origin) aggregation measured after 48 hrs by ThT fluorescence assay; summary of the method: as §3
[13] = biological target: T1, Amyloid-beta precursor protein; assay: Inhibition of self-induced amyloid beta (1 to 42) (unknown origin) aggregation at 75 uM measured after 48 hrs by ThT fluorescence assay relative to control; summary of the method: as §3
[14] = Antioxidant activity assessed as DPPH radical scavenging activity at 100 uM preincubated for 5 mins followed by DPPH addition and measured after 30 mins by ultraviolet spectrophotometric analysis relative to control; format: functional; summary of the method: as §1
[15] = Antioxidant activity assessed as DPPH radical scavenging activity at 10 uM preincubated for 5 mins followed by DPPH addition and measured after 30 mins by ultraviolet spectrophotometric analysis relative to control; format: functional; summary of the method: as §1
[16] = biological target: T1, Amyloid-beta precursor protein; settings: 25 uM

SMILES	Activity [1]	IC50 [2]	Activity [3]	IC50 [4]	Ratio IC50 [5]	inhibition [6]	Activity (umolequiv/umol) [7]	inhibition [8]	inhibition [9]	inhibition [10]	inhibition [11]	IC50 [12]	inhibition [13]	Activity [14]	Activity [15]	inhibition [16]
COc1ccc(OC)c(C2C=C(c3cccc4ccccc34)Nc3nncn32)c1 (stereo not drawn)	53.8%	> 100000 nM	47.9%	602 nM	> 160	42.1%	0.472									
COc1ccc(-c2cc(-c3cccc4ccccc34)nc3nncn23)cc1OC	27.9%	> 100000 nM		3000 nM	> 33.4	36.6%	0.234									
Clc1ccc(C2C=C(c3cccc4ccccc34)Nc3nncn32)cc1 (stereo not drawn)	19.2%	900 nM		371 nM	2.42	inactive	0.268									
c1coc(-c2cc(-c3cccc4ccccc34)nc3nncn23)c1	20.4%	528 nM		14 nM	37.7	12.1%	0.101									
COc1ccc(C2C=C(c3cccc4ccccc34)Nc3nncn32)cc1 (stereo not drawn)	35%	150 nM		8.6 nM	17.4	31.2%	0.446									
O=[N+]([O-])c1cccc(C2C=C(c3cccc4ccccc34)Nc3nncn32)c1 (stereo not drawn)	33%	> 100000 nM	58.8%	> 100000 nM		72.8%	0.508	42%	59.3%	Active	91.4%	17400 nM	85.8%			
Fc1ccc(C2C=C(c3cccc4ccccc34)Nc3nncn32)cc1 (stereo not drawn)	36.2%	39000 nM	62.6%	1910 nM	19.7	85.5%	0.347	70.4%	82.4%	Active	95.4%	3870 nM	87.5%			
c1ccc(-c2cc(-c3cccc4ccccc34)nc3nncn23)cc1	18.8%	> 100000 nM		597 nM	> 168	inactive	0.301									
O=C(O)c1cc(O)c(O)c(O)c1														95.3%	66%	
COc1cc(/C=C/C(=O)CC(=O)/C=C/c2ccc(O)c(OC)c2)ccc1O																Active
CN(C)c1ccc(-c2cc(-c3cccc4ccccc34)nc3nncn23)cc1	21.3%	20900 nM	54.5%	126 nM	166	43.1%	0.171									
Clc1ccccc1C1C=C(c2cccc3ccccc23)Nc2nncn21 (stereo not drawn)	15.5%	76 nM		74 nM	1.03	40.4%	0.39									

Source: ChEMBL document CHEMBL4387749, “Naphthalene-triazolopyrimidine hybrid compounds as potential multifunctional anti-Alzheimer's agents” (Bioorg Med Chem, 2019)
